Measured values from different studies.
Protocols differ between the studies behind these lines.
Medium: plasma

COc1ccc(-c2c(Nc3ccccn3)[nH]c3c(C4=CCCCC4)c(-c4ccccc4)nn3c2=O)cc1  AUC(0-t) (human; oral; 50 mg once daily; multiple doses, steady state, patients): 33400 ng·h/mL
C=CC(=O)NC1CCN(c2ncc3ncnc(Nc4ccc(Oc5ccc6c(c5)ncn6C)c(C)c4)c3n2)CC1  AUC(0-t) (male human; intravenous; 100 µg; healthy volunteers): 0.00262 µM·h
CC(=O)O[C@H]1C(=O)[C@@]2(C)[C@H]([C@H](OC(=O)c3ccccc3)[C@]3(O)C[C@H](OC(=O)[C@H](O)[C@@H](NC(=O)c4ccccc4)c4ccccc4)C(C)=C1C3(C)C)[C@]1(OC(C)=O)CO[C@@H]1C[C@@H]2O  AUC(0-t) (human; intravenous; 80 mg/m²): 3.25 µM·h
COc1ccc2c(c1)CN(C(=O)CCN1CCC(Cc3ccccc3)CC1)CC[S@@+]2[O-]  AUC(0-t) (male human; intravenous; 0.05 mg/kg; healthy volunteers): 241 ng·h/mL
C[C@@H](Oc1ccc(S(C)(=O)=O)cc1C(=O)N1C[C@@H]2C[C@]2(c2cc(C(F)(F)F)on2)C1)C(F)(F)F  AUC(0-t) (human; oral; 10 mg; single dose, fasted): 1.61 µM·h
OC[C@H]1O[C@@H](c2cc(Cc3ccc(C4CC4)cc3)c(Cl)c3c2CCO3)[C@H](O)[C@@H](O)[C@@H]1O  AUC(0-t) (human; oral; 0.3 mg; single dose, fed): 24.6 ng·h/mL
CC1(C)CC[C@]2(NC(=O)C(C)(F)F)CC[C@]3(C)[C@H](C(=O)C=C4[C@@]5(C)C=C(C#N)C(=O)C(C)(C)[C@@H]5CC[C@]43C)[C@@H]2C1  AUC(0-t) (human; oral; 150 mg; single dose): 1730 ng·h/mL
CC(C)n1c(C2CCNCC2)nc2c([N+](=O)[O-])c(Br)c(Br)cc21  AUC(0-t) (human; oral; 25 mg; patients): 152 ng·h/mL
CC(=O)N(C)[C@H]1CCN(C(=O)c2cnc3c(c2)C[C@](C)(c2ccc(F)cc2)N3)C1  AUC(0-t) (male human; oral; 15 mg; multiple doses, once daily): 1.88 µM·h
